Bioassay records from PubChem.
Diaph act CS: counter-screen for diaphorase-based assays: diaphorase activators and chemical reducers; Diaphorase/resazurin coupled assay, resorufin fluorescence, 16 min; active compounds read high; 1 = vehicle wells, 0 = NADH-free wells; 190,000 tested, 0.005% active; activation factor at 20 µM;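 active = diaphorase activity raised at least twofold by the compound at 20 µM; inactive = activation factor below 2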
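Measured by – red resorufin fluorescence at 544/590 nm excitation/emission · Test system – Clostridium kluyveri diaphorase, purified enzyme · Incubation – reaction time 16 min, room temperature · Buffer or medium – 50 mM HEPES pH 7.4 with 4.542 mM MgCl2, 0.005% Tween 20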
WT yeast gro inh: growth inhibition of WT yeast, mitochondrial fusion screen; mitochondrial fusion phenotypic screen, WT strain; 190,000 tested, 2.1% active; inhibition, % at 10 µM; in the data active = inhibition above about 58%; tested in S. cerevisiae
PMI act satM6P: increases human PMI activity with near-saturating mannose 6-phosphate; 190,000 tested, 0.34% active; coupled PMI enzyme assay, resazurin fluorescence, 20 min; active compounds read high; 1 = untreated enzyme, 0 = substrate-free blank; activation factor at 20 µM; P34949;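 active = activation factor of 2 or more at 20 µM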
Target sequence (P34949 whole entry, looked up): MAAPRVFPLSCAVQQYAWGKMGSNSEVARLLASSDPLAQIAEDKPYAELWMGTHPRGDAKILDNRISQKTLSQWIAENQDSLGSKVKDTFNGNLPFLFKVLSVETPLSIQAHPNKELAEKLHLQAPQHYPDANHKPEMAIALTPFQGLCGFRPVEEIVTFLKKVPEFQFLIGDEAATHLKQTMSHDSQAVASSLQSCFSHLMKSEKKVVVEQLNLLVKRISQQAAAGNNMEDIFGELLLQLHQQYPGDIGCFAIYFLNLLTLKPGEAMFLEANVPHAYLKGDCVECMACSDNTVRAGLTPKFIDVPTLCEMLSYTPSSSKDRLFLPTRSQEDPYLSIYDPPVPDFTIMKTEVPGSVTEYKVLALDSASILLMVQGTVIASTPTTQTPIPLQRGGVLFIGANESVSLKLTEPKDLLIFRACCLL
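Test system: human phosphomannose isomerase with PGI, G6PDH, diaphorase coupling enzymes / Doses: 20 µM compound, 1% DMSO / Times: enzyme reaction with compound 20 min at room temperature / Measured by: Diaphorase-driven resazurin-to-resorufin fluorescence, excitation 544, emission 590 nm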
PMI act: phosphomannose isomerase (human) activation; purified human PMI, coupled resazurin fluorescence, 20 min; active compounds read high; 1 = vehicle control, 0 substrate-free wells; activation factor at 20 µM; 190,000 tested, 0.005% active;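 active = activation factor of 2 or more at 20 µM, relative to plate controls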
Lmaj promast: Leishmania major promastigote growth inhibition | Leishmania major promastigotes, resazurin fluorescence viability | AID 1063 | 200,000 tested, 9% active | inhibition, % at 10 µM; in the data active = inhibition above about 50%;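 note: promastigotes grown with compound for 44 hours at 28 °C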
Each line names hits and unclear results; the compound was inactive in the other large screens. Compounds with a hit are over-represented: about 10% of the library has one in this group of screens.

COc1ccc2cc(C(c3nnnn3C(C)(C)C)N3CCc4ccccc4C3)c(=O)[nH]c2c1 (centres undefined)	Lmaj promast 99
COc1cc(/C=N/n2cnnc2)ccc1OCc1ccc(C)cc1	Lmaj promast 96.2
O=C(c1ccco1)N1CCN(c2ccc(F)cc2)CC1	none
CCCCn1c(/N=C/c2ccccc2NS(=O)(=O)c2ccc(C)cc2)nc2ccccc21	Lmaj promast 77
CCn1cc([N+](=O)[O-])c(C(=O)N2N=C(c3ccc(Cl)c(Cl)c3)CC2c2ccccc2O)n1 (centres undefined)	none
COc1ccc(-c2csc(C)n2)cc1	none
CCOc1ccc(-c2cc(C(=O)NCC3CCCO3)c3ccccc3n2)cc1 (centres undefined)	none
Nc1ncn(C23CC4CC(CC(C4)C2)C3)n1	none
Cc1ccnc(N2C(=O)CSC2c2ccc(Cl)cc2)c1 (centres undefined)	none
O=C(Nc1nccs1)c1cccc(N2C(=O)c3cccc4c([N+](=O)[O-])ccc(c34)C2=O)c1	Lmaj promast 73
Cc1ccc(S(=O)(=O)n2nnc3ccccc32)c(C)c1C	none
Cc1ccc(NC(=O)CSc2nc3ccccc3c(=O)n2CCCN2CCCCC2)cc1C	Lmaj promast 100
Cc1nn(C)c(Oc2ccccc2)c1CCNC(=O)C(C)(C)C	none
OCCC1CN(CCCn2cccn2)CCN1C1CCCCC1 (centres undefined)	none
CCn1c(SCc2nc(-c3cccs3)no2)nnc1-c1c[nH]c2ccccc12	Lmaj promast 72
O=c1c2c3c(sc2nc(NCCO)n1CCc1ccccc1)CCCCC3	WT yeast gro inh 70.3
CN(c1ccc(C(=O)N2CCN(Cc3ccc4c(c3)OCO4)CC2)cc1)S(C)(=O)=O	none
Cc1ccc(NC(=O)/C(=C\c2cccs2)NC(=O)c2ccccc2)cc1	Lmaj promast 83
COC(=O)c1sccc1NC(=O)c1cc(-c2ccc(C)cc2C)nc2ccccc12	none
Cc1ccc(CNc2nc(N)c([N+](=O)[O-])c(NCc3ccccc3)n2)cc1	Lmaj promast 69.5
CC1(C)Cc2c(c(N3CCCC3)nc3sc4c(N5CCN(CCO)CC5)ncnc4c23)CO1	Lmaj promast 74
COc1ccc(NC(=S)N(CCN(C)C)C(C)c2ccco2)cc1Cl (centres undefined)	Lmaj promast 67
S=C(Nc1ccc(Cl)cc1)N(CCCN1CCOCC1)Cc1cccs1	none
CCOC(=O)c1c(C)[nH]c(C)c1C(=O)COC(=O)c1ccc(Cl)c(S(=O)(=O)NCc2ccccc2)c1	none
COC(=O)c1cc(=O)n(Cc2cccs2)c(=NCc2cccs2)s1	none
Cc1ccc(C(=O)/C=C/c2ccc3c(c2)OCO3)o1	none
Cc1ccc2sc(-c3ccc(NC(=O)/C=C\C(=O)O)cc3)nc2c1	none
O=c1[nH]c2ccccc2nc1/C=C/c1ccc(Cl)cc1	none
COC(=O)C1=C(C)NC2=C(C(=O)CC(C)(C)C2)C1c1cn(Cc2ccc(Br)cc2)nc1-c1ccccc1 (centres undefined)	WT yeast gro inh 70, Lmaj promast 99
Cc1ccc(NC(=O)CN2C(=O)/C(=C3\SC(=S)N(C4CCS(=O)(=O)C4)C3=O)c3ccccc32)cc1 (centres undefined)	Lmaj promast 90.6
O=C(NCc1ccccc1)C(Cc1ccccc1)NS(=O)(=O)c1cccc2nsnc12 (centres undefined)	Lmaj promast 93.3
COc1cccc(/C=N/Nc2cc(-n3nc(C)cc3-c3ccccc3)ncn2)c1O	Lmaj promast 67.1
Cc1cccc(NC(=O)C2C3CCC4C(CCC32)C4(Cl)Cl)c1 (centres undefined)	none
Cc1cc(-c2ccc(NC(=O)[C@@H]3CCCC[C@@H]3C(=O)O)c(C)c2)ccc1NC(=O)[C@@H]1CCCC[C@@H]1C(=O)O	none
COc1cccc(/C=N/Nc2nc(Nc3ccccc3)nc(-n3nc(C)cc3C)n2)c1O	Lmaj promast 100.5
CC(=O)Nc1ccc(N2C(C(C)=O)=NN(c3ccccc3)C2c2cccs2)cc1 (centres undefined)	none
CCC(=O)Nc1ccc(C(=O)Nc2cccc(C)n2)cc1	none
COc1ccc(CCNC(=O)Cc2cc(OCc3ccccc3)c(OC)cc2[N+](=O)[O-])cc1OC	none
CC1=C(C(=O)Nc2cccc(F)c2)C(c2ccsc2)C2=C(CC(C)(C)CC2=O)N1 (centres undefined)	none
Cc1ccc(OCC(O)CN2CCN(Cc3ccc4c(c3)OCO4)CC2)c(C)c1 (centres undefined)	Lmaj promast 87
FC(F)(F)c1nc(N2CCCC2)ncc1-c1nnnn1-c1ccc(Cl)cc1	WT yeast gro inh 59
CCCCOC(=O)Nc1ccc(S(=O)(=O)Nc2ccc([N+](=O)[O-])cc2)cc1	Lmaj promast 78
CCN(CC)CCn1c(=N)n(CC(O)c2ccc(OC)c(OC)c2)c2ccccc21 (centres undefined)	none
O=C(Nc1ccccc1N1CCCCC1)c1ccccc1F	WT yeast gro inh 81
CCCCN1C(=O)/C(=C/C=C2/CC(C)(C)CN2C)SC1=S	Lmaj promast 58.5
O=C(COc1ccc(Cl)cc1[N+](=O)[O-])N1CCCCCC1	none
O=C(O)[C@H](Cc1ccccc1)NC(=O)N1CCOCC1	Lmaj promast 70
CSc1nc(N2CCOCC2)c2ccccc2n1	Lmaj promast 51
COc1ccc(F)cc1S(=O)(=O)N1CC(C)CC(C)C1 (centres undefined)	none
O=C(O)CNc1nc(-c2ccccc2)nc2ccccc12	none
O=C(c1ccc(OC2CCN(Cc3ccccn3)CC2)cc1)N1CCCCO1	Lmaj promast 67.2
CCOC(=O)c1[nH]c(C)c(C(=O)O)c1C	none
CN(C)S(=O)(=O)c1cccc(C(=O)Nc2ccccc2[N+](=O)[O-])c1	none
COc1cc(OC)c(C(=O)Nc2cccc(C(C)=O)c2)cc1OC	none
CCN1CC(CN(C)Cc2cn(-c3ccc(C)cc3)nc2-c2cccc(C)c2)CC1=O (centres undefined)	none
CCN(CC)S(=O)(=O)c1cccc(NC(=O)CN2C(=O)c3ccc([N+](=O)[O-])cc3C2=O)c1	none
NC(N)=N/N=C/c1ccc(OS(=O)(=O)c2ccccc2)cc1	Lmaj promast 88
Cn1nc(C(=O)OCc2ccc(Br)cc2F)c2ccccc2c1=O	none
O=C1NN(c2ccccc2)C(=O)/C1=C/c1ccc(Sc2cccc3ccccc23)o1	none
COc1ccc(-c2nsc(C(=O)N(c3ccc(F)cc3)C(C(=O)NC3CCCC3)c3ccc(OC)cc3)c2N)cc1 (centres undefined)	Lmaj promast 90
CCCCC(O)(CCN1CCOCC1)c1ccc(Cl)cc1 (centres undefined)	Lmaj promast 76.3
CCn1c(SCc2nc(-c3ccccc3)no2)nnc1-c1cccs1	none
